# A selection: hits, their analogues and other compounds. The true share with any hit is near 1.6%.
# CSN inh: inhibitors of CSN-mediated cullin deneddylation, primary screen, biochemical, fluorescence polarization, uHTS. inhibition, % at 12.5 µM. COP9 signalosome complex subunit 5 (Homo sapiens), Q92905. 0.38% of 360,000 active. AID 651999, 2013. Purified CSN, SCF-Nedd8-OG deneddylation;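 active = pattern-corrected inhibition above about 35%, with an unprinted fluorescence ratio check between 0.5 and 1.5, limit read from the data, passing the limit was not always enough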;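 note: 0% = enzyme with substrate and 100% = substrate without enzyme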
#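 Schedule: reaction 90 min, room temperature / Assay system: HEK293T-derived human Csn5 enzyme / Input: Csn5 at 0.24 nM final / Measure: inhibition of Csn5 cleavage, % / Control set: substrate-only high control, full reaction low control / Technique: fluorescence polarization of the substrate / Buffer or medium: Tris/NaCl/DTT buffer, pH 7.5 / Reagent: SCFSkp2-Nedd8OG substrate at 10 nM final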
# HNF4A DNA FP: change in binding of human HNF4A to DNA, primary screen, biochemical, fluorescence polarization, FITC-DNA. 1 h. 0.3% of 360,000 active. Hepatocyte nuclear factor 4-alpha (Homo sapiens), P41235. activity change, % at 10 µM; in the data active = activity change above about 30%, passing the limit was not always enough
# Rpn11 block: Rpn11 (PSMD14) deubiquitinase inhibitors, primary screen, biochemical, fluorescence polarization, uHTS; 0.59% of 360,000 active; inhibition, % at 20 µM; human 26S proteasome, Ub4-pepOG fluorescence polarization; 20S core pre-blocked with epoxomicin;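 active = inhibition at 20 µM, scaled to each plate's controls, above about 33%, limit read from the data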
# TPT1 inh: Candida albicans TPT1 enzyme inhibitors, primary screen, biochemical, fluorescence polarization; tRNA 2'-phosphotransferase TPT1 (Candida albicans SC5314); 0.81% of 300,000 active; inhibition, % at 5 µM; recombinant caTPT1, FP RNA substrate dephosphorylation; AID 1962, 2009;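 active = inhibition above the mean of all tested compounds plus 3 SD, set per screening campaign, cut at about 24% in these data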;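 note: plate controls were DMSO alone for no effect and ferristatin control at 100 nM for full effect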
# SENP1 inh: human SENP1 catalytic domain inhibitors, primary screen, biochemical, FRET, uHTS; Sentrin-specific protease 1 (Homo sapiens), Q9P0U3; recombinant SENP1 catalytic domain, CyPet-SUMO1-YPet FRET cleavage; inhibition, % at 10 µM; 0.21% of 360,000 active; AID 624204, 2012;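 active = inhibition at least 30% at 10 µM, raw YFP signal under a set limit, fluorescence ratio 0.5 to 1.5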;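 note: 0% = enzyme with DMSO and 100% = no enzyme wells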
#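 Material – human SENP1 catalytic domain · Input – SENP1 enzyme, 20 pM final · Compound dosing – single concentration of 10 µM compound, 0.5% DMSO final · Timing – enzyme reaction for 50 min at room temperature, dark · Measured by – FRET fluorescence in CFP and YFP emission channels · Control set – no-enzyme wells low, DMSO-plus-enzyme wells high control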
# caTPT1 confirm: Candida albicans TPT1 inhibitors, confirmation, biochemical, fluorescence polarization, triplicate; 74% of 2,400 active; inhibition, % at 5 µM; shares compounds with TPT1 inh; recombinant caTPT1, RNase T1 coupled;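 active = inhibition above the primary screen limit, the mean inhibition of all tested compounds plus 3 SD, cut at about 25% in these data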
# RNase T1 counter: RNase T1 inhibitors, counter-screen for TPT1 inhibitor project, biochemical, fluorescence polarization. shares compounds with TPT1 inh. RNase T1 cleavage, 1536-well. inhibition, % at 5 µM. 83% of 2,400 active. AID 2153, 2009;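 active = inhibition above the solvent-only control well mean plus 3 SD, limit set per screening run, cut at about 23% in these data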;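 note: plate controls were DMSO wells with enzyme for no effect and wells without RNase T1 for full effect; inhibitors block cleavage so intact labeled substrate keeps polarization high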
# Target sequence (P00651 whole entry, looked up): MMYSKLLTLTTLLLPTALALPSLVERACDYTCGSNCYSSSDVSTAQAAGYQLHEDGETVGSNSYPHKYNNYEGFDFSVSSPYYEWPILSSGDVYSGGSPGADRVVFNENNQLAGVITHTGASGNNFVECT
# Rpn11 confirm: Rpn11 (PSMD14) deubiquitinase inhibitors, confirmation, biochemical, fluorescence polarization, single concentration; inhibition, % at 20 µM; shares compounds with Rpn11 block; AID 602318, 2012; 29% of 1,900 active; purified human 26S proteasome, Ub4-pepOG fluorescence polarization; proteasome pretreated with epoxomicin
# MMP-2 counter-1: MMP-2 enzyme inhibition, confirmation, counter-screen for RPN11 inhibitor project, biochemical, fluorescence, single concentration; shares compounds with Rpn11 block; recombinant MMP-2, FRET peptide cleavage fluorescence; inhibition, % at 20 µM; 4% of 1,900 active; AID 602330, 2012;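 note: human MMP-2 activated beforehand with APMA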
# Thrombin inh: bovine thrombin protease inhibition, confirmation, counter-screen for Rpn11 inhibitor project, biochemical, fluorescence polarization, single concentration; shares compounds with Rpn11 block; bovine thrombin cleavage of Ub4-pepOG; inhibition, % at 20 µM; 13% of 1,900 active; AID 602333, 2012;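 active = mean inhibition at least 40% at 20 µM, or signal 3 deviations below plate average, so some actives read negative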;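 note: plate controls were thrombin with DMSO for no effect and buffer wells lacking thrombin for full effect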
# Target sequence (P00735 whole entry, looked up): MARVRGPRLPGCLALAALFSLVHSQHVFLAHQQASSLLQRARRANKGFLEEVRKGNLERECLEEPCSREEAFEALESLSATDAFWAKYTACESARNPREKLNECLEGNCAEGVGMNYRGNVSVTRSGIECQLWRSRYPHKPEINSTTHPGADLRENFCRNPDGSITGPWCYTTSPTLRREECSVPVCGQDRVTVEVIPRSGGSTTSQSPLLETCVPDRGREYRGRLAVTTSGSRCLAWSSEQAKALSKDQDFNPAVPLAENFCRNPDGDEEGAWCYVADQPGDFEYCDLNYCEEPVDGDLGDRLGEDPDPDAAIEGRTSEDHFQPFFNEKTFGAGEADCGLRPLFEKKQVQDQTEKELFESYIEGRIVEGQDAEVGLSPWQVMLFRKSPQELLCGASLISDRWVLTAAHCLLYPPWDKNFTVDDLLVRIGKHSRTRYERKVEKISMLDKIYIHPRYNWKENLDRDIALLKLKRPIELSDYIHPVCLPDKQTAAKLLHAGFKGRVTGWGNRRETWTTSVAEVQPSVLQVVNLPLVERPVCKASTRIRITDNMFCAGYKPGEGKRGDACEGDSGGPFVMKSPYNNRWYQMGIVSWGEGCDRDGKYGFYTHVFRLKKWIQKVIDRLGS
# CSN5 deneddyl: Csn5 deneddylation inhibitors, confirmation, biochemical, fluorescence polarization, single concentration, SCF-Nedd8OG substrate. Csn5 deneddylation of SCF-Nedd8OG, 90 min. 62% of 540 active. shares compounds with CSN inh. inhibition, % at 16.6 µM; in the data active = inhibition above about 50%;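 note: 0% = DMSO with enzyme and 100% = no enzyme wells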
# MMP-2 counter-2: MMP-2 protease inhibition counter-screen, confirmation, counter-screen for CSN deneddylation inhibitor project, biochemical, fluorescence, single concentration; AID 720655, 2013; 33% of 540 active; inhibition, % at 16.6 µM; shares compounds with CSN inh; recombinant MMP-2, FRET substrate fluorescence, 60 min;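 active = corrected plate-normalized z-score of 5 or more, or -5 or less, or inhibition of 15% or more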;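 note: plate controls were DMSO wells with enzyme for no effect and buffer wells lacking MMP-2 for full effect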
# Thrombin cntr: thrombin (bovine) inhibition, counter-screen for CSN hits; shares compounds with CSN inh; bovine thrombin cleavage of Ub4-pepOG, fluorescence polarization; inhibition, % at 16.6 µM; 49% of 540 active; AID 720656;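 active = inhibition at or above a set limit, with a fluorescence interference ratio between 0.5 and a set maximum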
# * = called active by the depositor; x = not tested or not shown; + = active, no number. Cut-off read from the data, not from the text of the source, unless noted: active = inhibition above about 40%; inactive = the rest.
SMILES,CSN inh,HNF4A DNA FP,Rpn11 block,TPT1 inh,SENP1 inh,caTPT1 confirm,RNase T1 counter,CSN5 deneddyl,MMP-2 counter-2,Thrombin cntr,others
O=C(O)CCCN1C(=O)/C(=C/C=C/c2ccco2)SC1=S,39.5*,-55.7,x,84.1*,23.0,37.0*,38.0*,44.7,44.0*,21.6*,
Cc1ccc2c(nc3s/c(=C\c4ccc(-c5ccccc5C(=O)O)o4)c(=O)n32)c1C,102.2*,83.1,x,116.0*,-21.8,137.8*,130.4*,-26.8,-26.8,17.6,
Cc1ccc(C2=N/C(=C\N3CCCCC3)C(=O)O2)cc1,2.8,-0.6,5.5,1.4,2.0,x,x,x,x,x,
COC1=CC(=Cc2c(N)n3nc(CC(=O)N4CCCCC4)sc3nc2=O)C=C(OC)C1=O,77.6*,37.9*,x,30.7*,-22.7,111.8*,110.4*,33.8,-10.7,73.7*,
CN(C)c1ccc(/C=C(/C(=O)c2ccc(Cl)cc2Cl)n2cncn2)cc1,79.4*,91.6*,x,120.9*,-25.9,132.3*,131.2*,92.9*,-23.3*,70.2*,
CC(C)N1CCc2c(sc(NC(=O)c3ccc4ccccc4c3)c2C(N)=O)C1,56.9*,63.5*,x,96.2*,-30.1,89.6*,96.3*,+,1.3,47.9*,
CC1=Nc2ccccc2/C1=C/c1sc(=N)n(-c2nccs2)c1O,44.2*,36.1,89.2*,98.8*,-23.7,111.9*,122.5*,48.0,16.5*,43.5*,
COc1cc(/C=C2\SC(=S)N(N3CCOCC3)C2=O)cc(OC)c1OC,-1.3,5.2,-8.4,4.8,4.1,x,x,x,x,x,
c1ccc(C[n+]2ccc3ccccc3c2)cc1,1.6,-0.6,-6.0,-2.4,5.9,x,x,x,x,x,
COC(=O)[C@@]12C[C@@H](CC(=O)NCc3ccccc3)C(=O)N(Cc3ccccc3)C1=CCC(C)(C)C2,-2.8,1.4,x,x,2.1,x,x,x,x,x,
CCCN1CCc2c(sc(NC(=O)c3ccc(S(=O)(=O)N(C)c4ccccc4)cc3)c2C(=O)NC)C1,42.4*,66.5*,x,104.3*,-26.8,110.5*,117.5*,179.5*,-0.6,11.7,
Cc1cccc(C(=O)C2CCN(S(=O)(=O)c3cccc(C(=O)O)c3)CC2)c1,2.3,-0.2,-3.7,x,-0.1,x,x,x,x,x,
O=C(CCNS(=O)(=O)c1ccccc1)NCC1CCCCC1,-3.3,-3.0,-0.6,x,0.0,x,x,x,x,x,
O=C(NCCCN1CCOCC1)c1c(F)c(F)c(F)c(F)c1F,-0.7,1.2,6.0,4.2,-1.9,x,x,x,x,x,
Cc1cc2oc3ccc(NCCCn4ccnc4)cc3c(=O)c2cc1C,48.1*,73.2*,x,55.2*,-29.2,64.0*,73.4*,137.0*,60.8*,30.0*,
COc1ccc(/C=C(/C(=O)c2ccc(Cl)cc2Cl)n2cncn2)cc1,3.9,-2.3,3.1,0.4,0.1,x,x,x,x,x,
Cc1ccc(-n2cccc2/C=C2/C(=N)N3C(=NC2=O)SN=C3S(C)(=O)=O)cc1Cl,58.6*,25.4,167.6*,32.1*,-25.0,35.2*,48.4*,-0.5,8.6,39.4*,Rpn11 confirm=159.7*;MMP-2 counter-1=-6.6;Thrombin inh=108.9*
O=[N+]([O-])c1ccc(/C=C/C2=NN(c3ccccc3)C(c3ccco3)C2)cc1 (centres undefined),64.1*,83.2*,x,70.4*,38.3,64.1*,66.3*,107.2*,-18.5,39.5,
O=C(O)c1ccc(C=C(c2nc3ccccc3s2)c2nc3ccccc3s2)cc1,27.5,3.1,13.3,4.9,-92.3,x,x,x,x,x,
O=C(O)CC(C(=O)O)N1C(=O)/C(=C/c2ccc(-c3nc4ccccc4s3)o2)SC1=S (centres undefined),47.3*,8.7,71.4*,90.6*,-12.8,109.0*,114.1*,81.8*,9.2,83.3*,
CCCN1CCC(C(=O)NC(c2ccc(Cl)cc2)c2ccsc2)CC1 (centres undefined),4.6,6.1,-2.1,x,3.3,x,x,x,x,x,
CCN1/C(=C/c2ccc3cc(C)ccc3[n+]2CC)Sc2ccccc21,71.8*,118.5*,x,84.5*,93.8,97.2*,103.0*,66.0*,-22.7*,-60.8,
O=C(NCc1ccccc1)c1ccc(NC(=O)c2ccccc2F)cc1,-0.9,0.9,4.2,-0.3,-0.2,x,x,x,x,x,
C=CCOc1ccc(/C=C2\SC(=S)N(N3CCOCC3)C2=O)cc1,-2.2,-0.7,-0.3,-1.2,0.2,x,x,x,x,x,
C=CCNc1ncnc2c1ncn2[C@H]1CN(Cc2ccccc2)C[C@@H](COC(C)=O)O1,-0.1,-0.8,-1.6,x,-6.9,x,x,x,x,x,
O=C1c2ccccc2C(=O)N1Cc1ccco1,1.6,0.9,-12.1,-4.5,0.6,x,x,x,x,x,
O=C(O)CC(C(=O)O)N1C(=O)/C(=C/C=C/c2ccco2)SC1=S (centres undefined),48.2*,-41.0,64.3*,66.7*,41.5*,28.9*,35.6*,37.7,34.4*,49.4*,Rpn11 confirm=96.6*;MMP-2 counter-1=58.8*;Thrombin inh=20.4
O=C(c1cn(-c2ccccc2)nc1-c1cccnc1)N1CCN(S(=O)(=O)c2ccc(Cl)cc2)CC1,-0.8,1.4,1.7,x,0.6,x,x,x,x,x,

# Screening data deposited in PubChem by several laboratories.
